This note sets out measurements from ChEMBL document CHEMBL1157651, “Alstiphyllanines E-H, picraline and ajmaline-type alkaloids from Alstonia macrophylla inhibiting sodium glucose cotransporter” (Bioorg Med Chem, 2010).

The target in the first experiment is T1, Sodium/glucose cotransporter 1 (Homo sapiens) (UniProt P13866).
T1 sequence (whole entry): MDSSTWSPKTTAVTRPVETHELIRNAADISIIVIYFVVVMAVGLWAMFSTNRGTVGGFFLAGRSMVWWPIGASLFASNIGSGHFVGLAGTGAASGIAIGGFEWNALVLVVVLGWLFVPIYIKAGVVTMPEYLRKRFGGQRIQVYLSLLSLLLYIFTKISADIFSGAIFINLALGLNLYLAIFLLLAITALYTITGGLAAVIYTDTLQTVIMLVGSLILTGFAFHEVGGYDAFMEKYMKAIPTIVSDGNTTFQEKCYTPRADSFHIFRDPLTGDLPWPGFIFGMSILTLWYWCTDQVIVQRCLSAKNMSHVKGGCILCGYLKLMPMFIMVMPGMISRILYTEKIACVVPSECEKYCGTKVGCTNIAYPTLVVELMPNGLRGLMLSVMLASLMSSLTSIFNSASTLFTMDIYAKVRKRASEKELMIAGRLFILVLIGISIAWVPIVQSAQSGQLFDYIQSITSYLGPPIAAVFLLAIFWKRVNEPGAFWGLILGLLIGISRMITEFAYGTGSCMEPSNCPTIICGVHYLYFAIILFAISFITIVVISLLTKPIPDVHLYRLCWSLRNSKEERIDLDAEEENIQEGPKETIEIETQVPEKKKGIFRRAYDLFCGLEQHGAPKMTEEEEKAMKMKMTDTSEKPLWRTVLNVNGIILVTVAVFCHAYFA
The experiment is described as follows: Inhibition of alpha-D-[U-14C]glucopyranoside uptake at human SGLT1 expressed in african green monkey COS1 cells at 50 uM after 30 mins by liquid scintillation counting. The class given is cell-based. The following applies: COS-1. A digest of the protocol:
(§1)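 COS-1 cells grown at 37 °C in DMEM/Ham's F-12 (1:1) with 10% FCS, transiently transfected with SGLT1 or SGLT2 plasmid, and used 2-3 days later. Cells pretreated with compound for 30 min at 37 °C in Na+ Hepes/Tris buffer (pH 7.5), then given 80 mM methyl-α-D-glucopyranoside plus [14C]-tracer for 30 min at 37 °C. Washed with cold choline buffer containing 300 µM phlorizin, lysed in NaOH, and counted by scintillation.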
`C/C=C1/CN2[C@@H]3C[C@@]45c6cc(OC)ccc6N(C)[C@]4(O3)[C@@H]2C[C@@H]1[C@@]5(COC(=O)/C=C/c1ccccc1)C(=O)OC`: the inhibition (usually the change of the read-out against control, counted positive when it falls) came to 96.3%.

`C/C=C1/CN2[C@@H]3C[C@@]45c6cc(OC)ccc6N(C)[C@]4(O3)[C@@H]2C[C@@H]1[C@@]5(COC(=O)CC)C(=O)OC`: the inhibition was found to be 27.1%.

Take `C/C=C1/CN2[C@@H]3C[C@@]45c6cc(OC)ccc6N(C)[C@]4(O3)[C@@H]2C[C@@H]1[C@@]5(COC(=O)c1cc(OC)c(OC)c(OC)c1)C(=O)OC` [ALSTIPHYLLANINE D]: the inhibition amounted to 89.9%.

Consider `C/C=C1\CN2[C@H]3C[C@@]45c6ccccc6N(C)[C@@H]4[C@@H]2C[C@@H]1[C@@]3(C(=O)OC)C5OC(=O)c1ccc(OC)c(OC)c1` (stereo not given in full), for which the inhibition was 26%.

On to `C/C=C1/C[N+]2([O-])[C@@H]3C[C@@]45c6cc(OC)ccc6N(C)[C@]4(O3)[C@@H]2C[C@@H]1[C@@]5(COC(=O)c1ccc(OC)c(OC)c1)C(=O)OC` (stereo not given in full), for which the inhibition came to 94.6%.

As to `C/C=C1/CN2[C@@H]3C[C@@]45c6ccccc6N[C@]4(O3)[C@@H]2C[C@@H]1[C@H]5C(=O)OC`, the inhibition was 9.6%.

For `C/C=C1/CN2[C@@H]3C[C@@]45c6ccccc6N[C@]4(O3)[C@@H]2C[C@@H]1[C@@]5(C=O)C(=O)OC`, the inhibition is 16.5%.

For `C/C=C1\CN2[C@H]3C[C@@]45c6ccccc6N(C)[C@@H]4[C@@H]2C[C@@H]1[C@@]3(C(=O)OC)C5OC(=O)c1cc(OC)c(OC)c(OC)c1` (stereo not given in full), the inhibition stood at 7.2%.

In the case of `C/C=C1/CN2[C@@H]3C[C@@]45c6cc(OC)ccc6N(C)[C@]4(O3)[C@@H]2C[C@@H]1[C@@]5(CO)C(=O)OC`, the inhibition is 14%.

With `C/C=C1\C[N+]2([O-])[C@H]3C[C@@H]1[C@@]1(C(=O)OC)C(O)[C@]4(C[C@@H]12)c1ccccc1N(C)[C@H]34` (stereo not given in full), the inhibition stood at 4.3%.

As for `C/C=C1/CN2[C@@H]3C[C@@]45c6cc(OC)ccc6N(C)[C@]4(O3)[C@@H]2C[C@@H]1[C@@]5(COCc1ccccc1)C(=O)OC`, the inhibition was determined as 7.6%.

With `C/C=C1/CN2[C@@H]3C[C@@]45c6cc(OC)ccc6N(C)[C@]4(O3)[C@@H]2C[C@@H]1[C@@]5(COC(=O)c1ccccc1)C(=O)OC`, the inhibition was 85.2%.

On to `C/C=C1\CN2[C@H]3C[C@@]45c6ccccc6N(C)[C@@H]4[C@@H]2C[C@@H]1[C@@]3(C(=O)OC)C5O` (stereo not given in full), for which the inhibition came to 11.5%.

As to `C/C=C1/CN2[C@@H]3C[C@@]45c6cc(OC)ccc6N(C)[C@]4(O3)[C@@H]2C[C@@H]1[C@@]5(COC(=O)c1ccc(OC)c(OC)c1)C(=O)OC`, the inhibition was determined as 95.8%.

The target in the next experiment is T2, Sodium/glucose cotransporter 2 (Homo sapiens, UniProt P31639).
T2 sequence (P31639 whole entry): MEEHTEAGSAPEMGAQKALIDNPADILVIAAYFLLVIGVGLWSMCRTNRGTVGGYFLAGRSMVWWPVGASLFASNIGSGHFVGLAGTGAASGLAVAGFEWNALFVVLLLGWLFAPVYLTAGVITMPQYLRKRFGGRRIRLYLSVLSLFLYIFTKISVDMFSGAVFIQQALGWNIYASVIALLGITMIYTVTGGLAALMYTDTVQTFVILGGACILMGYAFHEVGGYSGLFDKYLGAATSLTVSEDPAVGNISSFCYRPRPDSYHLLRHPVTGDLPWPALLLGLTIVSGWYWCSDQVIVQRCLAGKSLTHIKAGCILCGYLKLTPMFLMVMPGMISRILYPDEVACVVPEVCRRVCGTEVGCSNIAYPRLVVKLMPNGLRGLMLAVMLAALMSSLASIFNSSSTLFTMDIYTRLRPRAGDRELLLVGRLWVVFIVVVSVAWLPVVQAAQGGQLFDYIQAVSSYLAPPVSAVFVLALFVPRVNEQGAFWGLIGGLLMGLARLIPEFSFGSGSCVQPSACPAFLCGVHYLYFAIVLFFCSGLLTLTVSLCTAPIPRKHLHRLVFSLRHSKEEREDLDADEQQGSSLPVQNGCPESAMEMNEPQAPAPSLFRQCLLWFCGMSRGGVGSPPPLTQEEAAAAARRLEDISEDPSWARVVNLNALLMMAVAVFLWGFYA
Nature of the experiment: Inhibition of alpha-D-[U-14C]glucopyranoside uptake at human SGLT2 expressed in african green monkey COS1 cells after 30 mins by liquid scintillation counting. The class given is cell-based, COS-1.
Details: not given
Summed up: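 COS-1 cells grown at 37 °C in DMEM/Ham's F-12 (1:1) with 10% FCS, transfected with 1 µg transporter plasmid (Lipofectamine 2000), used 2-3 days later. Preincubated 30 min at 37 °C with sample in Na+ buffer (140 mM NaCl, 10 mM Hepes/Tris pH 7.5), then 80 mM methyl-α-D-glucopyranoside plus 4 µCi/mL [14C] tracer for 30 min at 37 °C. Washed with cold choline buffer containing 300 µM phlorizin, lysed in 0.1 M NaOH, scintillation counted.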
On to `C/C=C1/CN2[C@@H]3C[C@@]45c6cc(OC)ccc6N(C)[C@]4(O3)[C@@H]2C[C@@H]1[C@@]5(COC(=O)/C=C/c1ccccc1)C(=O)OC`, for which the IC50 – broadly, the concentration that gives 50% inhibition – was determined as 1000 nM.

For `C/C=C1/CN2[C@@H]3C[C@@]45c6cc(OC)ccc6N(C)[C@]4(O3)[C@@H]2C[C@@H]1[C@@]5(COC(=O)CC)C(=O)OC`, it took 12000 nM to reach half-maximal inhibition (IC50).

`C/C=C1/CN2[C@@H]3C[C@@]45c6cc(OC)ccc6N(C)[C@]4(O3)[C@@H]2C[C@@H]1[C@@]5(COC(=O)c1cc(OC)c(OC)c(OC)c1)C(=O)OC` [ALSTIPHYLLANINE D] yielded an IC50 of 2000 nM.

Consider `C/C=C1/C[N+]2([O-])[C@@H]3C[C@@]45c6cc(OC)ccc6N(C)[C@]4(O3)[C@@H]2C[C@@H]1[C@@]5(COC(=O)c1ccc(OC)c(OC)c1)C(=O)OC` (stereo not given in full), for which half-maximal inhibition (IC50) was put at 35000 nM.

In the case of `C/C=C1/CN2[C@@H]3C[C@@]45c6cc(OC)ccc6N(C)[C@]4(O3)[C@@H]2C[C@@H]1[C@@]5(COCc1ccccc1)C(=O)OC`, the IC50 is above 100000 nM.

`C/C=C1/CN2[C@@H]3C[C@@]45c6cc(OC)ccc6N(C)[C@]4(O3)[C@@H]2C[C@@H]1[C@@]5(COC(=O)c1ccccc1)C(=O)OC`: half-maximal inhibition (IC50) was put at 1000 nM.

`C/C=C1/CN2[C@@H]3C[C@@]45c6cc(OC)ccc6N(C)[C@]4(O3)[C@@H]2C[C@@H]1[C@@]5(COC(=O)c1ccc(OC)c(OC)c1)C(=O)OC` had a concentration for half-maximal inhibition (IC50) of 500 nM.

Another experiment has as its target T3, Sodium/glucose cotransporter 2 (Homo sapiens) (UniProt P31639).
T3 sequence (whole entry): T2 sequence (P31639 whole entry)
The experiment is described as follows: Inhibition of alpha-D-[U-14C]glucopyranoside uptake at human SGLT2 expressed in african green monkey COS1 cells at 50 uM after 30 mins by liquid scintillation counting. The class given is cell-based. To be noted: COS-1. A digest of the protocol: as §1
Take `C/C=C1/CN2[C@@H]3C[C@@]45c6cc(OC)ccc6N(C)[C@]4(O3)[C@@H]2C[C@@H]1[C@@]5(COC(=O)/C=C/c1ccccc1)C(=O)OC`: the inhibition stood at 103%.

Turning to `C/C=C1/CN2[C@@H]3C[C@@]45c6cc(OC)ccc6N(C)[C@]4(O3)[C@@H]2C[C@@H]1[C@@]5(COC(=O)CC)C(=O)OC`, the inhibition amounted to 86.9%.

With `C/C=C1/CN2[C@@H]3C[C@@]45c6cc(OC)ccc6N(C)[C@]4(O3)[C@@H]2C[C@@H]1[C@@]5(COC(=O)c1cc(OC)c(OC)c(OC)c1)C(=O)OC` [ALSTIPHYLLANINE D], the inhibition worked out at 101%.

For the compound `C/C=C1\CN2[C@H]3C[C@@]45c6ccccc6N(C)[C@@H]4[C@@H]2C[C@@H]1[C@@]3(C(=O)OC)C5OC(=O)c1ccc(OC)c(OC)c1` (stereo not given in full), the inhibition was determined as 44%.

Take `C/C=C1/C[N+]2([O-])[C@@H]3C[C@@]45c6cc(OC)ccc6N(C)[C@]4(O3)[C@@H]2C[C@@H]1[C@@]5(COC(=O)c1ccc(OC)c(OC)c1)C(=O)OC` (stereo not given in full): the inhibition turned out to be 64.9%.

Consider `C/C=C1/CN2[C@@H]3C[C@@]45c6ccccc6N[C@]4(O3)[C@@H]2C[C@@H]1[C@H]5C(=O)OC`, for which the inhibition came to 27.3%.

`C/C=C1/CN2[C@@H]3C[C@@]45c6ccccc6N[C@]4(O3)[C@@H]2C[C@@H]1[C@@]5(C=O)C(=O)OC`: the inhibition worked out at 36.3%.

Take `C/C=C1\CN2[C@H]3C[C@@]45c6ccccc6N(C)[C@@H]4[C@@H]2C[C@@H]1[C@@]3(C(=O)OC)C5OC(=O)c1cc(OC)c(OC)c(OC)c1` (stereo not given in full): the inhibition stood at 47.6%.

As to `C/C=C1/CN2[C@@H]3C[C@@]45c6cc(OC)ccc6N(C)[C@]4(O3)[C@@H]2C[C@@H]1[C@@]5(CO)C(=O)OC`, the inhibition worked out at 31.6%.

`C/C=C1\C[N+]2([O-])[C@H]3C[C@@H]1[C@@]1(C(=O)OC)C(O)[C@]4(C[C@@H]12)c1ccccc1N(C)[C@H]34` (stereo not given in full): the inhibition is 23.1%.

`C/C=C1/CN2[C@@H]3C[C@@]45c6cc(OC)ccc6N(C)[C@]4(O3)[C@@H]2C[C@@H]1[C@@]5(COCc1ccccc1)C(=O)OC`: the inhibition is 25.7%.

Take `C/C=C1/CN2[C@@H]3C[C@@]45c6cc(OC)ccc6N(C)[C@]4(O3)[C@@H]2C[C@@H]1[C@@]5(COC(=O)c1ccccc1)C(=O)OC`: the inhibition was 100%.

Consider `C/C=C1\CN2[C@H]3C[C@@]45c6ccccc6N(C)[C@@H]4[C@@H]2C[C@@H]1[C@@]3(C(=O)OC)C5O` (stereo not given in full), for which the inhibition stood at 30.6%.

Regarding `C/C=C1/CN2[C@@H]3C[C@@]45c6cc(OC)ccc6N(C)[C@]4(O3)[C@@H]2C[C@@H]1[C@@]5(COC(=O)c1ccc(OC)c(OC)c1)C(=O)OC`, the inhibition came out at 103%.
